Test results from ChEMBL document CHEMBL4052804, “Design and synthesis of piperazine acetate podophyllotoxin ester derivatives targeting tubulin depolymerization as new anticancer agents” (Bioorg Med Chem Lett, 2017).
Activity calls are given as the source filed them. The rule behind the calls is not given here.

Columns and labels:
A549 = assay: Cytotoxicity against human A549 cells after 24 hrs by MTT assay; assay type: functional, cell-based; conditions: A549, 24 h
Outline: (§1)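 In vitro antiproliferative screen by MTT assay against human MCF-7 breast, HeLa cervical, A549 lung adenocarcinoma and HepG-2 hepatoma cells. Output is the IC50.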

HeLa = assay: Cytotoxicity against human HeLa cells after 24 hrs by MTT assay; assay type: functional, cell-based; outline: as §1
MCF7 [1] = assay: Cytotoxicity against human MCF7 cells after 24 hrs by MTT assay; assay type: functional, cell-based; conditions: MCF7, 24 h; outline: as §1
HepG2 = assay: Cytotoxicity against human HepG2 cells after 24 hrs by MTT assay; assay type: functional, cell-based; conditions: HepG2, 24 h; outline: as §1
L02 = assay: Cytotoxicity against human L02 cells after 24 hrs by MTT assay; assay type: cell-based; conditions: L02, 24 h
Outline: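 Normal human liver L02 cells were tested at multiple concentrations in an MTT assay. Output is the median cytotoxic concentration (CC50).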

MCF7 [2] = assay: Cell cycle arrest in human MCF7 cells assessed as accumulation at S phase at 0.3 uM after 12 hrs by propidium iodide staining based flow cytometric method (reference value: 27.63 to 32.34%); assay type: functional
MCF7 [3] = assay: Cell cycle arrest in human MCF7 cells assessed as accumulation at G2/M phase at 0.3 uM after 12 hrs by propidium iodide staining based flow cytometric method (reference value: 5.43 to 13.68%); assay type: functional
MCF7 [4] = assay: Cell cycle arrest in human MCF7 cells assessed as accumulation at S phase at 0.6 uM after 12 hrs by propidium iodide staining based flow cytometric method (reference value: 27.63 to 32.34%); assay type: functional
MCF7 [5] = assay: Cell cycle arrest in human MCF7 cells assessed as accumulation at G2/M phase at 0.6 uM after 12 hrs by propidium iodide staining based flow cytometric method (reference value: 5.43 to 13.68%); assay type: functional
MCF7 [6] = assay: Cell cycle arrest in human MCF7 cells assessed as accumulation at G1 phase at 0.9 uM after 12 hrs by propidium iodide staining based flow cytometric method (reference value: 58.69 to 62.23%); assay type: functional
MCF7 [7] = assay: Cell cycle arrest in human MCF7 cells assessed as accumulation at G2/M phase at 0.9 uM after 12 hrs by propidium iodide staining based flow cytometric method (reference value: 5.43 to 13.68%); assay type: functional
MCF7 [8] = assay: Cell cycle arrest in human MCF7 cells assessed as accumulation at G1 phase at 0.6 uM after 4 hrs by propidium iodide staining based flow cytometric method (reference value: 60.19 to 60.87%); assay type: functional
MCF7 [9] = assay: Cell cycle arrest in human MCF7 cells assessed as accumulation at S phase at 0.6 uM after 4 hrs by propidium iodide staining based flow cytometric method (reference value: 29.55 to 32.22%); assay type: functional
MCF7 [10] = assay: Cell cycle arrest in human MCF7 cells assessed as accumulation at G2/M phase at 0.6 uM after 4 hrs by propidium iodide staining based flow cytometric method (reference value: 7.59 to 9.58%); assay type: functional
MCF7 [11] = assay: Cell cycle arrest in human MCF7 cells assessed as accumulation at G1 phase at 0.6 uM after 8 hrs by propidium iodide staining based flow cytometric method (reference value: 60.19 to 60.87%); assay type: functional
MCF7 [12] = assay: Cell cycle arrest in human MCF7 cells assessed as accumulation at G2/M phase at 0.6 uM after 8 hrs by propidium iodide staining based flow cytometric method (reference value: 7.59 to 9.58%); assay type: functional
MCF7 [13] = assay: Cell cycle arrest in human MCF7 cells assessed as accumulation at S phase at 0.6 uM after 16 hrs by propidium iodide staining based flow cytometric method (reference value: 29.55 to 32.22%); assay type: functional
MCF7 [14] = assay: Cell cycle arrest in human MCF7 cells assessed as accumulation at G2/M phase at 0.6 uM after 16 hrs by propidium iodide staining based flow cytometric method (reference value: 7.59 to 9.58%); assay type: functional
MCF7 [15] = assay: Induction of apoptosis in human MCF7 cells assessed as early apoptotic cells at 2 uM after 24 hrs by Annexin-V-FITC/propidium iodide staining based flow cytometric method (reference value: 2.36 to 2.86%); assay type: functional
MCF7 [16] = assay: Induction of apoptosis in human MCF7 cells assessed as late apoptotic cells at 2 uM after 24 hrs by Annexin-V-FITC/propidium iodide staining based flow cytometric method (reference value: 2 to 3.7%); assay type: functional
MCF7 [17] = assay: Induction of apoptosis in human MCF7 cells assessed as necrotic cells at 2 uM after 24 hrs by Annexin-V-FITC/propidium iodide staining based flow cytometric method (reference value: 2.35 to 2.49%); assay type: functional
MCF7 [18] = assay: Induction of apoptosis in human MCF7 cells assessed as viable cells at 4 uM after 24 hrs by Annexin-V-FITC/propidium iodide staining based flow cytometric method (reference value: 91.6 to 92.7%); assay type: functional; conditions: MCF7, 24 h, read-out: Activity
MCF7 [19] = assay: Induction of apoptosis in human MCF7 cells assessed as early apoptotic cells at 4 uM after 24 hrs by Annexin-V-FITC/propidium iodide staining based flow cytometric method (reference value: 2.36 to 2.86%); assay type: functional
MCF7 [20] = assay: Induction of apoptosis in human MCF7 cells assessed as late apoptotic cells at 4 uM after 24 hrs by Annexin-V-FITC/propidium iodide staining based flow cytometric method (reference value: 2 to 3.7%); assay type: functional
MCF7 [21] = assay: Induction of apoptosis in human MCF7 cells assessed as viable cells at 8 uM after 24 hrs by Annexin-V-FITC/propidium iodide staining based flow cytometric method (reference value: 91.6 to 92.7%); assay type: functional; conditions: MCF7, 24 h, read-out: Activity
MCF7 [22] = assay: Induction of apoptosis in human MCF7 cells assessed as early apoptotic cells at 8 uM after 24 hrs by Annexin-V-FITC/propidium iodide staining based flow cytometric method (reference value: 2.36 to 2.86%); assay type: functional
MCF7 [23] = assay: Induction of apoptosis in human MCF7 cells assessed as late apoptotic cells at 8 uM after 24 hrs by Annexin-V-FITC/propidium iodide staining based flow cytometric method (reference value: 2 to 3.7%); assay type: functional
MCF7 [24] = assay: Induction of apoptosis in human MCF7 cells assessed as necrotic cells at 8 uM after 24 hrs by Annexin-V-FITC/propidium iodide staining based flow cytometric method (reference value: 2.35 to 2.49%); assay type: functional
MCF7 [25] = assay: Induction of apoptosis in human MCF7 cells assessed as viable cells at 12 uM after 24 hrs by Annexin-V-FITC/propidium iodide staining based flow cytometric method (reference value: 91.6 to 92.7%); assay type: functional; conditions: MCF7, 24 h, read-out: Activity
MCF7 [26] = assay: Induction of apoptosis in human MCF7 cells assessed as early apoptotic cells at 12 uM after 24 hrs by Annexin-V-FITC/propidium iodide staining based flow cytometric method (reference value: 2.36 to 2.86%); assay type: functional
MCF7 [27] = assay: Induction of apoptosis in human MCF7 cells assessed as necrotic cells at 12 uM after 24 hrs by Annexin-V-FITC/propidium iodide staining based flow cytometric method (reference value: 2.35 to 2.49%); assay type: functional
MCF7 [28] = assay: Upregulation of CDK1 expression in human MCF7 cells at 0.5 to 2 uM after 24 hrs by Western blot analysis; assay type: functional, cell-based
MCF7 [29] = assay: Down regulation of cyclin D1 expression in human MCF7 cells at 0.5 to 2 uM after 24 hrs by Western blot analysis; assay type: functional, cell-based
Homo sapiens = species: Homo sapiens; assay: Induction of tubulin depolymerization in human MCF7 cells at 0.5 to 1 uM after 12 hrs by DAPI staining based confocal microscopic analysis; assay type: cell-based

## COc1cc([C@@H]2c3cc4c(cc3[C@H](OC(=O)CN3CCN(c5ccc(Cl)c(Cl)c5)CC3)[C@H]3COC(=O)[C@H]23)OCO4)cc(OC)c1OC
A549
  IC50: 6.32 µM
HeLa
  IC50: 5.1 µM
MCF7 [1]
  IC50: 2.78 µM
HepG2
  IC50: 7.93 µM
L02
  IC50: > 100 µM
MCF7 [2]
  Activity: 24.21%
MCF7 [3]
  Activity: 37.72%
MCF7 [4]
  Activity: 4.21 - 20.78%
MCF7 [5]
  Activity: 60.98 - 69.25%
MCF7 [6]
  Activity: 8.32%
MCF7 [7]
  Activity: 81.03%
MCF7 [8]
  Activity: 46.58%
MCF7 [9]
  Activity: 23.99%
MCF7 [10]
  Activity: 29.43%
MCF7 [11]
  Activity: 29.54%
MCF7 [12]
  Activity: 44.13%
MCF7 [13]
  Activity: 5.92%
MCF7 [14]
  Activity: 85.57%
MCF7 [15]
  Activity: 10.1%
MCF7 [16]
  Activity: 6.11%
MCF7 [17]
  Activity: 2.61%
MCF7 [18]
  viability at 4 µM: 72.4%
MCF7 [19]
  Activity: 11.4%
MCF7 [20]
  Activity: 10.5%
MCF7 [21]
  viability at 8 µM: 67.9%
MCF7 [22]
  Activity: 14.7%
MCF7 [23]
  Activity: 14%
MCF7 [24]
  Activity: 3.45%
MCF7 [25]
  viability at 12 µM: 55.2%
MCF7 [26]
  Activity: 17.5%
MCF7 [27]
  Activity: 6.91%
MCF7 [28]
  Activity: Active
MCF7 [29]
  Activity: Active
Homo sapiens
  Activity: Active
